Key:
Canis familiaris [1] = test: Heart rate measured in canine 24-h Infarction model at a single intravenous dose of 2.4 uM/kg; format: functional, Canis lupus familiaris
In short: (§1)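 Male mongrel dogs (16-22 kg) with LAD permanently ligated in two stages; studied 24 h later. […] given IV in sequential doses to cumulative 0.24, 0.72, 2.4 µmol/kg. Saline controls (n=8) received vehicle, then a single IV 2.4 µmol/kg dose at the end. Measurements taken at baseline and 15 min after each dose. Means ± SEM, paired t-test, p ≤ 0.05.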

Canis familiaris [2] = test: QT interval measured in canine just after inducing atrial flutter (AFL) termination by the compound at a dose of 0.6 umol/kg; format: functional, Canis lupus familiaris, Heart
In short: (§2)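 Conscious, sling-restrained dogs with chronically implanted electrodes, studied after 2 weeks of recovery. Sustained AFL (>5 min) induced. Compound in saline given iv every 5 min to cumulative 0.024-12.0 µmol/kg. At AFL termination, HR, QT (paced cycle length 300 ms), AERP and VERP measured. Measurements then taken 3 min after each further dose. Significance p≤0.05 vs baseline.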

Canis familiaris [3] = species: Canis familiaris; test: Ventricular effective refractory period ([…]) measured in canine just after inducing atrial flutter (AFL) termination by the compound; format: functional, Canis lupus familiaris, Heart
In short: (§3)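 Conscious dogs, loosely restrained in a sling, with exteriorized electrode leads, studied 2 weeks after instrumentation. AFL was induced and counted as sustained if it lasted 5 min. Compound in saline given intravenously every 5 min to cumulative 0.024-12.0 µmol/kg. VERP was measured at AFL termination and 3 min after each dose. Results are means ± SEM versus baseline, p ≤ 0.05.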

Canis familiaris [4] = test: QT interval measured in canine just after inducing atrial flutter (AFL) termination by the compound at a dose of 12.0 uM/kg; format: functional, Canis lupus familiaris, Heart; in short: as §2
Canis familiaris [5] = test: Atrial effective refractory period (AEPR) measured in canine 24-h Infarction model at an cumulative intravenous dose of 0.24 uM/kg; format: functional, Canis lupus familiaris, Cardiac atrium; in short: as §1
Canis familiaris [6] = test: QT interval measured in canine just after inducing atrial flutter (AFL) termination by the compound at a dose of 1.2 uM/kg; format: functional, Canis lupus familiaris, Heart; in short: as §2
Canis familiaris [7] = test: Atrial effective refractory period (AERP) measured in canine just after inducing atrial flutter (AFL) termination by the compound at a dose of 1.2 uM/kg; format: functional, Canis lupus familiaris, Heart
Canis familiaris [8] = test: Atrial effective refractory period (AEPR) measured in canine 24-h Infarction model at a single intravenous dose of 2.4 uM/kg; format: functional, Canis lupus familiaris, Cardiac atrium; in short: as §1
Canis familiaris [9] = test: Heart Rate measured in canine just after inducing atrial flutter (AFL) termination by the compound at a dose of 7.2 uM/kg; format: functional, Canis lupus familiaris
Canis familiaris [10] = test: QT interval measured in canine just after inducing atrial flutter (AFL) termination by the compound at a dose of 2.4 uM/kg; format: functional, Canis lupus familiaris, Heart; in short: as §2
Canis familiaris [11] = test: Idioventricular heart rate (IVR) measured in canine 24-h Infarction model at an cumulative intravenous dose of 0.72 uM/kg; format: functional, Canis lupus familiaris; in short: as §1
Canis familiaris [12] = test: Heart Rate measured in canine just after inducing atrial flutter (AFL) termination by the compound at a dose of 0.24 umol/kg; format: functional, Canis lupus familiaris
Canis familiaris [13] = test: Atrial effective refractory period (AERP) measured in canine just after inducing atrial flutter (AFL) termination by the compound at a dose of 2.4 uM/kg; format: functional, Canis lupus familiaris, Heart
Canis familiaris [14] = test: Atrial MAPD90 measured in canine 24-h Infarction model at an cumulative intravenous dose of 0.24 uM/kg; format: functional, Canis lupus familiaris, Cardiac atrium; in short: as §1
Canis familiaris [15] = test: Blood pressure measured in canine 24-h Infarction model at an cumulative intravenous dose of 0.24 uM/kg; format: functional, Canis lupus familiaris; in short: as §1
Canis familiaris [16] = test: Number of canine in which nonsustained ventricular tachycardia (NSVT) was observed in PES-induced arrhythmias at an single intravenous dose of 2.4 uM/kg; format: functional, Canis lupus familiaris, Cardiac ventricle
In short: (§4)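 Male mongrel dogs (16-22 kg) with LAD ligated in two stages, studied 24 h later. Programmed electrical stimulation at baseline and 15 min after each iv dose in saline (cumulative 0.24, 0.72, 2.4 µmol/kg). Saline controls then received a single 2.4 µmol/kg iv dose. Responses scored as NI (≤15 beats), NSVT (>15 beats, ends within 30 s), SVT (>30 s, needing pacing or cardioversion) or VF. A positive response was repeated.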

Canis familiaris [17] = test: Atrial effective refractory period (AERP) measured in canine just after inducing atrial flutter (AFL) termination by the compound at a dose of 0.24 umol/kg; format: functional, Canis lupus familiaris, Heart
Canis familiaris [18] = test: Blood pressure measured in canine 24-h Infarction model at an cumulative intravenous dose of 2.4 uM/kg; format: functional, Canis lupus familiaris; in short: as §1
Canis familiaris [19] = test: Ventricular effective refractory period ([…]) measured in canine just after inducing atrial flutter (AFL) termination by the compound at a dose of 4.8 uM/kg; format: functional, Canis lupus familiaris, Heart; in short: as §3
Canis familiaris [20] = test: Atrial effective refractory period (AERP) measured in canine just after inducing atrial flutter (AFL) termination by the compound at a dose of 4.8 uM/kg; format: functional, Canis lupus familiaris, Heart
Canis familiaris [21] = test: Atrial effective refractory period (AEPR) measured in canine 24-h Infarction model at an cumulative intravenous dose of 0.72 uM/kg; format: functional, Canis lupus familiaris, Cardiac atrium; in short: as §1
Canis familiaris [22] = test: Ventricular effective refractory period ([…]) measured in canine just after inducing atrial flutter (AFL) termination by the compound at a dose of 1.2 uM/kg; format: functional, Canis lupus familiaris, Heart; in short: as §3
Canis familiaris [23] = test: Idioventricular heart rate (IVR) measured in canine 24-h Infarction model at an cumulative intravenous dose of 0.24 uM/kg; format: functional, Canis lupus familiaris; in short: as §1
Canis familiaris [24] = test: Heart rate measured in canine 24-h Infarction model at an cumulative intravenous dose of 2.4 uM/kg; format: functional, Canis lupus familiaris; in short: as §1
Canis familiaris [25] = test: Ventricular effective refractory period ([…]) measured in canine just after inducing atrial flutter (AFL) termination by the compound at a dose of 0.6 umol/kg; format: functional, Canis lupus familiaris, Heart; in short: as §3
Canis familiaris [26] = test: Ventricular MAPD90 measured in canine 24-h Infarction model at an cumulative intravenous dose of 0.72 uM/kg; format: functional, Canis lupus familiaris, Heart
In short: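 Dogs 24 h after two-stage LAD ligation. Compound in saline given iv in sequential doses (cumulative 0.24, 0.72, 2.4 µmol/kg); saline controls then given a single 2.4 µmol/kg iv dose. HR, IVR, BP, QT, spontaneous arrhythmias/min, ERPs and MAPD90 measured at baseline and 15 min after each dose. Means ± SEM, paired t-test, p≤0.05.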

Canis familiaris [27] = test: Ventricular effective refractory period ([…]) measured in canine just after inducing atrial flutter (AFL) termination by the compound at a dose of 12.0 uM/kg; format: functional, Canis lupus familiaris, Heart; in short: as §3
Canis familiaris [28] = test: Heart rate measured in canine 24-h Infarction model at an cumulative intravenous dose of 0.72 uM/kg; format: functional, Canis lupus familiaris; in short: as §1
Canis familiaris [29] = test: Number of canine in which sustained ventricular tachycardia (SVT) was observed in PES-induced arrhythmias at an cumulative intravenous dose of 0.72 uM/kg; format: functional, Canis lupus familiaris, Cardiac ventricle; in short: as §4
Canis familiaris [30] = species: Canis familiaris; test: Heart Rate measured in canine just after inducing atrial flutter (AFL) termination by the compound; format: functional, Canis lupus familiaris
Canis familiaris [31] = test: Number of canine in which nonsustained ventricular tachycardia (NSVT) was observed in PES-induced arrhythmias at an cumulative intravenous dose of 0.24 uM/kg; format: functional, Canis lupus familiaris, Cardiac ventricle; in short: as §4
Canis familiaris [32] = test: Blood pressure measured in canine 24-h Infarction model at a single intravenous dose of 2.4 uM/kg; format: functional, Canis lupus familiaris; in short: as §1
Canis familiaris [33] = test: Heart rate measured in canine 24-h Infarction model at an cumulative intravenous dose of 0.24 uM/kg; format: functional, Canis lupus familiaris; in short: as §1

CCN(CCCCCC(C)(C)F)CCC[C@H](O)c1ccc(NS(C)(=O)=O)cc1.O=C(O)/C=C/C(=O)O
HR (Canis familiaris [1]): 127 beats min-1
QT interval (Canis familiaris [2]): 208 ms
VERP (Canis familiaris [3]): 138 ms
QT interval (Canis familiaris [4]): 200 ms
AERP (Canis familiaris [5]): 149 ms
QT interval (Canis familiaris [6]): 212 ms
AERP (Canis familiaris [7]): 160 ms
AERP (Canis familiaris [8]): 179 ms
HR (Canis familiaris [9]): 127 beats min-1
QT interval (Canis familiaris [10]): 213 ms
IVR (Canis familiaris [11]): 130 beats min-1
HR (Canis familiaris [12]): 128 beats min-1
AERP (Canis familiaris [13]): 166 ms
Atrial MAPD90 (Canis familiaris [14]): 148 ms
BP (Canis familiaris [15]): 112 mmHg
No. of canine (Canis familiaris [16]): 0
AERP (Canis familiaris [17]): 160 ms
BP (Canis familiaris [18]): 119 mmHg
VERP (Canis familiaris [19]): 142 ms
AERP (Canis familiaris [20]): 166 ms
AERP (Canis familiaris [21]): 166 ms
VERP (Canis familiaris [22]): 144 ms
IVR (Canis familiaris [23]): 138 beats min-1
HR (Canis familiaris [24]): 135 beats min-1
VERP (Canis familiaris [25]): 141 ms
Ventricular MAPD90 (Canis familiaris [26]): 170 ms
VERP (Canis familiaris [27]): 137 ms
HR (Canis familiaris [28]): 146 beats min-1
No. of canine (Canis familiaris [29]): 2
HR (Canis familiaris [30]): 108 beats min-1
No. of canine (Canis familiaris [31]): 2
BP (Canis familiaris [32]): 111 mmHg
HR (Canis familiaris [33]): 155 beats min-1
